Compound activity from PubChem BioAssay.
MT stabilizer – microtubule stabilizers in HeLa cells; hit rate 0.83% among 200,000; AID 2205; HeLa tubulin immunostaining HCS, 24 h; share of cells brighter than vehicle mean+2SD; % tubulin-high responders, % at 10 µM;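 active = plate Z-score above 3 for both tubulin-high and condensed-nucleus cell shares, with cell loss under 80%, at 10 µM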;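 note: anti alpha tubulin signal scored within the nucleus-defined area of each cell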
Ins promoter up – MIN6 insulin promoter up-regulation. MIN6 insulin promoter-GFP reporter, high-content imaging; active compounds read high. z-score at 5 µM. hit rate 0.3% among 190,000;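 active = z-score above 3 at 5 µM with at least 500 cells counted in the well; inconclusive = wells under 500 cells, flagged as cytotoxic or low count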
bCat nuc transl – beta-catenin nuclear translocation modulation; AID 1665; nuclear translocation activity, % at 5 µM; HeLa beta-catenin nuclear translocation, immunofluorescence imaging; hit rate 0.3% among 190,000;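 active = nuclear translocation activity above 50% at 5 µM, with a well cell count of 50 or more; inconclusive = wells under 50 cells across six images, flagged as toxic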;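 note: per-cell ratio of nuclear to cytoplasmic median beta-catenin stain intensity; plate controls were DMSO negative control for no effect and GSK-3 inhibitor IX positive control for full effect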
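Technique: fluorescence imaging of beta-catenin antibody stain plus DAPI / Material: human HeLa cell line / Incubation: compound treatment 24 h, 37°C, 5% CO2 / Read-out basis: % activation of per-cell nuclear versus cytoplasmic median beta-catenin signal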
Dynein cargo inh – dynein cargo transport inhibition; 3617.4 mouse cells, GR-EGFP nuclear translocation imaging; test concentration mostly 20 µM; stimulated with dexamethasone, 1 µM; active compounds read low; z-score, hits read low; hit rate 0.47% among 220,000;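 active = plate z-score of nuclear minus cytoplasmic receptor signal below a set negative limit, without overly bright fluorescence or cell loss, cut at about -3.5 in these data, passing the limit was not always enough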;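 note: z-score of nuclear minus cytoplasmic ring GR-EGFP intensity difference per well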
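Also added – dexamethasone, 1.0 µM final · Buffer or medium – tet-free, stripped-serum medium · Schedule – induction 48 h, compound 1 h, agonist 30 min · Detection – formaldehyde fixation, Hoechst nuclear stain, 10x automated fluorescence imaging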
Autophagy HCS – autophagy modulation, high-content screen. hit rate 0.98% among 190,000. calls only at 10 µM (by protocol). AID 463193. MEF GFP-LC3 puncta imaging; test concentration mostly 10 µM;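 active = percentage of spot-positive cells more than 3 SD above its plate mean, without a fluorescence outlier flag or 80% toxicity; inconclusive = no clear call, values can overlap the other calls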;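 note: spot-positive cell cutoff set from DMSO-treated cells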
Dynein confirm – dynein cargo transport inhibition, confirmation. hit rate 69% among 1,000. shares compounds with Dynein cargo inh. calls only at 20 µM. 3617.4 GR-EGFP nuclear translocation imaging, dexamethasone-induced;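 active = inhibition of receptor movement into the nucleus at or above a set limit in both runs, with normal cell brightness and cell count; inconclusive = limit reached in only one run, brightness and count normal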;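 note: dexamethasone at 1 µM final in well for 30 min; nuclear minus cytoplasmic GR-EGFP mean intensity difference in channel 2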
The depositor's hits bear a star; i = inactive; ? = inconclusive; nt = no result shown; + = active, no number. Compounds with a hit are over-represented: about 2.3% of the library has one in this group of screens.

SMILES | MT stabilizer | Ins promoter up | bCat nuc transl | Dynein cargo inh | Autophagy HCS | Dynein confirm
CCc1nc(SCC(=O)N2c3ccccc3CC2C)c2c(C)c(C)sc2n1 (centres undefined) | 1 | 1.7 | 4 | -0.34 | i | nt
O=S(=O)(CCN(CCS(=O)(=O)C(F)(F)F)CC1CCCO1)C(F)(F)F (centres undefined) | 2 | 2 | 1 | -4.1* | i | ?
O=[N+]([O-])c1c(NCCCO)cc(Sc2ccc(Cl)cc2)c2nonc12 | 2 | -0.45 | -2 | -4.7* | i | +
CCN(CC)c1ccc(CNc2nc3ccccc3n2C(C)C)cc1 | nt | 0.1 | 1 | -0.31 | nt | nt
CCOC(=O)C1(Cc2cccc(OC)c2)CCN(Cc2cccn2-c2ccccn2)CC1 | 4 | -0.54 | -2 | 0.31 | i | nt
C/C(=N\NC(=O)c1ccc(N/N=C(\C)c2ccc(O)cc2)cc1)c1ccc(O)cc1 | nt | -0.47 | -1 | -0.22 | nt | nt
COCCNC(=O)NC(=O)CN1CCCc2ccccc21 | 2 | 0.12 | -4 | -0.61 | i | nt
O=c1cc(N=Nc2ccc(Cl)cc2)[nH]c(=O)[nH]1 | nt | -1.1 | 2 | -4.5* | nt | +
COc1ccccc1C(=O)/C=C/c1ccc(N2CCCCC2)c([N+](=O)[O-])c1 | 21 | 0.29 | 0 | -5.4* | i | +
COc1ccc(CN(CCC(c2ccccc2)c2ccc(OC(C)C)cc2)C(=O)CCl)cc1OC (centres undefined) | 11 | -1.9 | 0 | -6.9* | i | +
COc1cccc(F)c1C(C[N+](=O)[O-])c1c(N)n(C)c(=O)n(C)c1=O (centres undefined) | nt | ? | 1 | -3.6* | nt | +
CC(C)(C)c1cc(CN(CCO)CCO)cc(C(C)(C)C)c1O | 2 | nt | nt | -5.8* | i | +
O=C(CSC1=Nc2ccccc2C2CC=NN12)Nc1ccc2c(c1)OCO2 (centres undefined) | 4 | 0.3 | 1 | -3.7* | i | +
O=c1oc2cc(O)ccc2cc1-c1nc2c(s1)CCc1ccccc1-2 | 4 | nt | -1 | -2.4 | ? | nt
CC(=O)OCCNc1cc(SCc2ccco2)c2nonc2c1[N+](=O)[O-] | 5 | 0.17 | -1 | -5.8* | i | +
CC1=C(Cl)C2=NS(=O)(=O)CCN2C=C1Cl | 2 | -0.15 | 1 | -0.091 | i | nt
Cn1ccnc1Sc1cc(NCCCO)c([N+](=O)[O-])c2nonc12 | 4 | -0.2 | -3 | -4.9* | i | +
CC(Cc1ccccc1)C(=O)Nc1ccccc1 (centres undefined) | 2 | 0.38 | 1 | 1.8 | i | nt
O=C(NC1CCCCCC1)C(Cc1ccccc1)n1cccc1 (centres undefined) | nt | -0.27 | 1 | -0.2 | nt | nt
COc1ccc(C(=O)N2CCN(Cc3ccc4c(c3)OCO4)CC2)cc1[N+](=O)[O-] | 2 | 1 | 1 | 2.9 | i | nt
CCCCCCNC(=O)N[C@H](C(=O)NCCC[C@H]1CN2C(=NC[C@H]2C)N1CCC(c1ccccc1)c1ccccc1)C(C)O (some centres undefined) | nt | -0.35 | 1 | -1.1 | nt | nt
CCN(CC)c1ccc(/C=C2\CCC(/C=N/NC(=O)c3ccc(=O)n(C)c3)=C2N2CCOCC2)cc1 | 7 | 2.3 | -1 | -4.9 | + | +
CC1=NN(c2ccccc2)C(=O)/C1=C/C=C/c1ccccc1 | 3 | 0.1 | 0 | -5.8* | i | +
CCn1c(=O)[nH]c(=O)c2c(N)c(C(=O)c3cc(F)ccc3F)sc21 | nt | -1.1 | 0 | -0.18 | nt | nt
Nc1ccc2c3c(cccc13)C(=O)N(c1ccccc1)C2=O | 2 | 0.58 | 1 | -5* | i | +
SMILES | MT stabilizer | Ins promoter up | bCat nuc transl | Dynein cargo inh | Autophagy HCS | Dynein confirm
O=C1ON=C(c2ccccc2)/C1=C/c1ccc(-c2ccccc2[N+](=O)[O-])o1 | 4 | 1.2 | -1 | -5.9* | i | +
COc1ccccc1S(=O)(=O)Cc1ccc(C(=O)N2CCN(c3ccccc3)CC2)o1 | 2 | 0.07 | -4 | -0.41 | i | nt
COc1ccc(-c2cc(N)n(S(=O)(=O)c3c(F)c(F)c(F)c(F)c3F)n2)cc1OC | 6 | -0.37 | -1 | -5.1* | i | +
CCN1CCN(C(=O)c2ccccc2NS(=O)(=O)c2ccc(Cl)cc2)CC1 | 6 | -1 | -2 | -0.65 | i | nt
O=C(O)C1CCN(C(=O)CCc2ccccc2)CC1 | nt | 0.18 | -1 | -0.097 | nt | nt
CC(C)(C)c1ccc(-c2nc(O)c(CC(=O)O)s2)cc1 | nt | 0.05 | 0 | -0.37 | nt | nt
COc1cc(NC(=O)Cc2cccs2)c(C(=O)O)cc1OC | 5 | 0.72 | 0 | -0.68 | i | nt
CN(C)C=Nc1ncc2c3ccccc3n(CCN(C)C)c2c1C#N | 2 | -0.63 | 0 | 1.6 | i | nt
